Screens (PubChem)
NPY Y2 blocker: antagonists of human neuropeptide Y receptor Y2. 0.99% of 140,000 active. inhibition, % at 2.7 µM. NPY-Y2 expressing cells, antagonist mode. P49146; in the data active = inhibition above about 17%
Target sequence (P49146 whole entry, looked up): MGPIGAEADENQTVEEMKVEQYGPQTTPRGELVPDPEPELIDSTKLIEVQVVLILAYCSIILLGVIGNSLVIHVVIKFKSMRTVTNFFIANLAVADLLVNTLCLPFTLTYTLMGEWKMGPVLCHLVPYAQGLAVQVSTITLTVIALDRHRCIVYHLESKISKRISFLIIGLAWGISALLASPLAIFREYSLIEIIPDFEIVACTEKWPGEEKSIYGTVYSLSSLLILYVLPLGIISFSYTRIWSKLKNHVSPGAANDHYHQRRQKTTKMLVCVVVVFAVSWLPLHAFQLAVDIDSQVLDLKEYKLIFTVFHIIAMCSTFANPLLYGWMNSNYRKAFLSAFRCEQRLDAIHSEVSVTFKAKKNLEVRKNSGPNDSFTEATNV
NPY Y1 blocker: NPY-Y1 (human) receptor antagonism. P25929. HEK293-CNG Y1 cells, membrane potential fluorescence; NPY at EC95, then isoproterenol. inhibition, % at 3.6 µM. 1% of 200,000 active;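 active = inhibition above the campaign mean inhibition of all tested compounds plus 3 SD, cut at about 20% in these data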
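Material: Y1- and CNG-channel-expressing HEK293 cells / Probe or stimulus: NPY 25 nM then isoproterenol 1 µM plus Ro 20-1724 25 µM / Doses: 3.6 µM single dose, DMSO 0.4% / Schedule: compound incubation 1 h at room temperature, readout 45 min post-stimulation / Signal: membrane potential fluorescence / Benchmarks: isoproterenol-only wells as full block versus NPY-plus-isoproterenol wells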
NPY1 pot ag: potentiators or agonists of human neuropeptide Y receptor Y1 | activation, % at 3.6 µM | AID 1304 | NPY-Y1 expressing cells, potentiator/agonist activation | 0.37% of 220,000 active; in the data active = activation above about 33%, passing the limit was not always enough;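 note: cells stimulated with NPY at EC10 then isoproterenol at EC100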
NPY2 pot ag: human NPY-Y2 potentiation or agonism, primary screen | P49146 | cells expressing NPY-Y2, potentiator/agonist read-out | activation, % at 3.6 µM | 0.45% of 220,000 active; in the data active = activation above about 27%;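 note: cells stimulated with NPY near EC25 plus isoproterenol at EC100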
Each line names hits and unclear results; the compound was inactive in the other large screens. Sampled rows, rich in hits. Any-hit rate of the full collection: about 1.8%.

Cc1ccc(C(C(=O)NC2CCCC2)N(Cc2ccc3c(c2)OCO3)C(=O)c2snc(C(N)=O)c2N)cc1 (stereo unspecified)	none (no result: NPY Y2 blocker, NPY Y1 blocker)
Clc1ccccc1-c1ccc(CN2CCN(c3ccccc3)CC2)o1	NPY Y2 blocker 28, NPY Y1 blocker 23
CCOC(=O)c1ccc(Cl)c(S(=O)(=O)N2CCCC2)c1	none (no result: NPY Y2 blocker)
CN(C)S(=O)(=O)c1cccc(-c2nnc(SCCNCCO)n2-c2ccc(F)cc2)c1	none (no result: NPY Y2 blocker)
COC(=O)CN1C(c2ccc(Cl)cc2)=Nc2ccc(Cl)cc2C1c1ccccc1 (stereo unspecified)	NPY Y2 blocker 19.0, NPY Y1 blocker 26.8
CCCC(c1nnnn1Cc1ccco1)N1CCN(c2cc(Cl)ccc2C)CC1 (stereo unspecified)	NPY Y2 blocker 27, NPY Y1 blocker 29
Cc1ccc(CN2C3=NCCN3c3ccccc32)cc1	none (no result: NPY Y2 blocker)
Cc1ccc(C2C=NN(c3ccccc3)C2=O)cc1 (stereo unspecified)	none (no result: NPY Y2 blocker)
O=C(Nc1ccc(Cl)cc1C(=O)Nc1ccc(Br)cn1)c1ccco1	NPY Y2 blocker 31, NPY Y1 blocker 21
O=C(NC(NC(=S)Nc1ccc(Cl)cc1Cl)C(Cl)(Cl)Cl)c1cccc([N+](=O)[O-])c1 (stereo unspecified)	NPY1 pot ag 56.1, NPY2 pot ag 55.5
CC1=CC(C)(C)[N+](C)(C)c2ccccc21	none (no result: NPY Y2 blocker)
O=C(CCc1nc(-c2ccccc2)c(-c2ccccc2)o1)OCc1ccc(Cl)cc1	none
Cc1[nH]c2ccccc2c1C(=O)CSC(=S)N1CCCCC1	none
CN(C(=O)c1ccc2c(c1)OCO2)C1(C(=O)NC2CCCCC2)CCCCC1	none
Fc1ccc(Nc2ccc3ccccc3n2)c(F)c1	none (no result: NPY Y2 blocker)
N=c1c2c(-c3ccccc3)c(-c3ccccc3)n(Cc3ccco3)c2ncn1CCO	NPY Y2 blocker 63, NPY Y1 blocker 38
COc1cccc(-c2nnn(CC(=O)O)n2)c1	NPY Y1 blocker 26.3
COc1cccc(OC)c1C1=NC(C)(C)CO1	none (no result: NPY Y2 blocker, NPY Y1 blocker)
Cc1cc(Cl)nc(-n2nc(C)cc2C)n1	none (no result: NPY Y2 blocker, NPY Y1 blocker)
COc1ccc(OC)c(CNC(=O)Cc2c(C(=O)O)[nH]c3ccccc23)c1	NPY1 pot ag 64
CCc1ccc(-c2nc(CN3CCC(C(=O)NCc4ccccc4OC)CC3)c(C)o2)cc1	NPY Y2 blocker 18.0, NPY Y1 blocker 21.1
N#Cc1cccnc1Oc1ccccc1	none (no result: NPY Y2 blocker, NPY Y1 blocker)
COc1ccc(S(=O)(=O)N2CCN(CCO)CC2)cc1-c1nnc2c3ccccc3c(C)nn12	none
CC(CCc1ccccc1)NCC(O)COc1ccccc1 (stereo unspecified)	NPY1 pot ag 104, NPY2 pot ag 100 (no result: NPY Y2 blocker)
Cc1cc(-c2[nH]nc3c2C(c2ccc(Cl)cc2)C(C#N)=C(N)O3)c(C)s1 (stereo unspecified)	NPY Y2 blocker 69.3, NPY Y1 blocker 58.9
Nn1c(SCc2ccccc2F)nnc1-c1ccccn1	none (no result: NPY Y2 blocker, NPY Y1 blocker)
Cc1[nH]c2ccccc2c1/C=N/Nc1ccccc1[N+](=O)[O-]	NPY1 pot ag 106.9, NPY2 pot ag 101.4 (no result: NPY Y2 blocker)
CC1(C)CC(CCC(=O)NC(=S)Nc2ccccc2Cl)C(=O)O1 (stereo unspecified)	none (no result: NPY Y2 blocker)
Cn1c(C(O)C(O)c2ccccc2)nc2ccccc21 (stereo unspecified)	none (no result: NPY Y2 blocker)
CC(C)C(NC(=O)c1ccccc1)C(=O)NCCc1ccccc1 (stereo unspecified)	none (no result: NPY Y2 blocker)
N#Cc1ccc(S(=O)(=O)N2CCc3[nH]c4ccc(F)cc4c3C2)cc1	none (no result: NPY Y2 blocker, NPY Y1 blocker)
COc1ccc(CCN(C(=S)Nc2ccccc2)C2CC(=O)N(c3ccccc3)C2=O)cc1 (stereo unspecified)	NPY2 pot ag 37
CC(=O)Nc1nnc(CSCc2ccccc2F)s1	none (no result: NPY Y2 blocker, NPY Y1 blocker)
c1nc(N2CCN(Cc3ccc4c(c3)OCO4)CC2)c2[nH]cnc2n1	NPY1 pot ag 56.6, NPY2 pot ag 101.1
CC(Sc1nc(N)c2c3c(sc2n1)CSC(C)(C)C3)C(=O)Nc1ccccc1 (stereo unspecified)	NPY Y2 blocker 53.1, NPY Y1 blocker 22.1
Cn1c(-c2ccc(Br)o2)nc2ccccc21	none
O=C(CC1CCCCC1)OCn1nnc2ccccc2c1=O	NPY1 pot ag 107, NPY2 pot ag 103
O=C(Nc1cscc1S(=O)(=O)c1ccccc1)c1ccccc1Cl	none (no result: NPY Y2 blocker, NPY Y1 blocker)
CCN(CC)S(=O)(=O)c1ccc(C(=O)NCCN(C)C)cc1	none (no result: NPY Y2 blocker)
O=[N+]([O-])c1ccc(NCCNS(=O)(=O)c2ccccc2)c(C(F)(F)F)c1	none
COc1cc(OC)c(N(C)S(=O)(=O)c2cccc(C(=O)Nc3nnc(C4CC4)s3)c2)cc1Cl	NPY1 pot ag 71, NPY2 pot ag 56 (no result: NPY Y2 blocker, NPY Y1 blocker)
CC1=CC(=O)C(C(C)C)=CC1=NC(=O)c1ccc(C)cc1	none (no result: NPY Y2 blocker)
CCCOc1ccc(C(=O)O/N=C(\CC)c2ccc(C)cc2)cc1	none
CC(=O)Nc1ccc(S(=O)(=O)N2CCN(CC3CC4C=CC3C4)CC2)cc1 (stereo unspecified)	none (no result: NPY Y2 blocker)
CCOCCCNC(=O)c1ccc(Cn2c(=O)[nH]c3ccsc3c2=O)cc1	none (no result: NPY Y2 blocker)
COC(=O)[C@H]1C[C@@H]1[C@H](NC(=O)c1cnccn1)c1ccccc1	NPY2 pot ag 83.5
CC(C)n1c(C(=O)OCC(=O)NCc2ccc3c(c2)OCO3)cc2occc21	none
O=C(c1nc2ccc(Cl)cn2c1CNCC[C@@H]1C[C@@H]2C=C[C@H]1C2)N1CCCCCCC1	none (no result: NPY Y2 blocker)
CCOCCCNC(=O)C(c1ccc(Cl)cc1)N1CCC2(CC1)OCCO2 (stereo unspecified)	NPY1 pot ag 32, NPY2 pot ag 36
Brc1ccc(N/N=C(/N=Nc2nn[nH]n2)c2ccccc2)cc1	NPY1 pot ag 64.0, NPY2 pot ag 53.4 (no result: NPY Y2 blocker)
O=C(NCc1ccccc1Cl)C1CCN(c2cnccn2)CC1	none (no result: NPY Y2 blocker)
O=C(NNS(=O)(=O)c1ccc(F)cc1)C1CCN(Cc2cccc(F)c2)CC1	none (no result: NPY Y2 blocker)
O=S(=O)(Cc1cc(Oc2ccccc2)nc(-c2ccccc2)n1)c1ccccc1	NPY Y2 blocker 21.1, NPY Y1 blocker 21.9
Cc1noc(C)c1C(=O)Nc1nc(C23CC4CC(CC(C4)C2)C3)cs1	NPY1 pot ag 44.7, NPY2 pot ag 72.2
COc1ccc(N(CCCN2C(=O)c3cccc4cccc(c34)C2=O)C(=O)c2cccnc2)cc1	none (no result: NPY Y2 blocker)
COc1cc(CNCCNC(=O)c2nonc2N)ccc1OCc1ccc(Cl)cc1	none (no result: NPY Y2 blocker)
CC1(C)CC(=O)c2cnc(NC(=O)CSC(=S)N3CCCCC3)nc2C1	none (no result: NPY Y2 blocker, NPY Y1 blocker)
CCN(C(=O)COc1cc(=O)n(CC)c2ccccc12)c1cc(Cl)ccc1OC	NPY Y2 blocker 17.2, NPY Y1 blocker 23.4
Cc1ccc(NC(=O)NC(=O)CN2C(=O)NC3(CCCCCCC3)C2=O)c(C)c1	NPY1 pot ag 40
Cc1cc(Br)ccc1NC(=O)CN1C(=O)C2C3CC(c4ccccc4)C(C3)C2C1=O (stereo unspecified)	NPY1 pot ag 67.2, NPY2 pot ag 53.2
O=C(NCCc1ccccc1)C1CCCN(S(=O)(=O)c2cnc[nH]2)C1 (stereo unspecified)	NPY2 pot ag 73
Cc1ccc(NC(=O)c2cc(Cl)nc3ccccc23)cc1	NPY Y2 blocker 21, NPY Y1 blocker 31
COc1ccc(-n2nc(C(=O)N3CCN(Cc4ccc5c(c4)OCO5)CC3)c3ccccc3c2=O)cc1	none
COc1ccc(C(=O)O/N=C(\C)c2ccccc2)cc1	none
O=C(NCc1cccs1)C1CCCN1C(=O)Nc1ccc(Cl)cc1 (stereo unspecified)	none (no result: NPY Y2 blocker)
COc1ccc(C2(C)NC(=O)N(CC(=O)Nc3ccc(-c4nc5ccc(C)cc5s4)cc3)C2=O)cc1 (stereo unspecified)	NPY1 pot ag 39, NPY2 pot ag 56 (no result: NPY Y2 blocker)
